OX1R antag-1 = antagonists of human orexin 1 receptor (OX1R); O43613; OX1R-expressing cells, FRET antagonist read-out; inhibition, % at 6.6 µM; actives 1.8% (n = 330,000); AID 485270; in the data active means inhibition mostly above about 38%, no sharp cut-off; inactive means mostly below about 40%;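 further: 0% = agonist challenge alone and 100% = reference antagonist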
TAAR1 ag = agonists of human TAAR1. Q96RJ0. CHO RD-HGA16 TAAR1, Fluo-8 calcium fluorescence; vehicle wells 0%, saturating PEA agonist 100%. activation, % at 3 µM. actives 0.99% (n = 360,000). AID 624467;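 active means activation above the mean activation of all test compounds in the run plus 3 SD, cut at about 38% in these data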
Target sequence (Q96RJ0 whole entry, looked up): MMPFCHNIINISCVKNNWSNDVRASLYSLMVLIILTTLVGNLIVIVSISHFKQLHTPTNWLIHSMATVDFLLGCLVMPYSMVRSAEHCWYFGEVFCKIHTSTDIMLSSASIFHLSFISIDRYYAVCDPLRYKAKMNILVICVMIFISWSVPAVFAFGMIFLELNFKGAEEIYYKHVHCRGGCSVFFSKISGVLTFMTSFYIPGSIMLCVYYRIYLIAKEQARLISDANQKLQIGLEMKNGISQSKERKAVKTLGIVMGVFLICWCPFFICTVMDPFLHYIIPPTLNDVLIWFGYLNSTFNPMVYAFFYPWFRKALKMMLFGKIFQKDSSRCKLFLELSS
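test system = CHO RD-HGA16 cells carrying human TAAR1 plus Gα16 | schedule = 17-24 h seeding, 75 min 37 °C dye, 30 min RT | compound dosing = 3 µM single concentration | control set = DMSO and PEA EC100 | replicates = n 1 | signal = Fluo-8 fluorescence, 5 s baseline then 140 s kinetic read | measure = percent activation vs PEA EC100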
GPR7 antagonist = antagonists of human GPR7 (neuropeptides B/W receptor 1); P48145; GPR7-expressing cells, fluorescence antagonist assay; inhibition, % at 4.4 µM; actives 1.1% (n = 290,000); AID 1861; in the data active means inhibition above about 16%, passing the limit was not always enough;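 further: cells stimulated with the agonist NPW; 0% = agonist with vehicle and 100% = vehicle without agonist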
Target sequence (P48145 whole entry, looked up): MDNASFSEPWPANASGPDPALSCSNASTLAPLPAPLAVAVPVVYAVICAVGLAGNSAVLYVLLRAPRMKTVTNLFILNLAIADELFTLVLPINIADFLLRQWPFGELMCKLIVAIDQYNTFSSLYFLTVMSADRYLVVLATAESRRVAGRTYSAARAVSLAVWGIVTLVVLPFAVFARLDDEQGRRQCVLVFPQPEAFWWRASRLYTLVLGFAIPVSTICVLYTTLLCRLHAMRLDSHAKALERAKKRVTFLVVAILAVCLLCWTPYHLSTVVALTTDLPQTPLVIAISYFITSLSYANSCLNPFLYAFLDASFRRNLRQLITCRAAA
OX1R antag-2 = blocks the human orexin 1 receptor | CHO/OX1R cells, Fluo-8 calcium fluorescence, orexin A | inhibition, % at 5 µM | actives 0.43% (n = 330,000);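 active means inhibition above its plate's threshold, mean inhibition of all tested compounds on the plate plus 3 SD, cut at about 37% in these data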;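 further: 0% = orexin A challenge wells and 100% = SB-334867-A antagonist wells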
TAAR1 antag = antagonists of human TAAR1. Q96RJ0. CHO RD-HGA16 TAAR1, Fluo-8 calcium fluorescence, antagonist. inhibition, % at 3 µM. actives 1.5% (n = 360,000);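 active means inhibition above a per-plate cutoff, the mean inhibition of test compounds on that plate plus 3 SD, cut at about 49% in these data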;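 further: 0% = DMSO plus EC80 beta-PEA response and 100% = DMSO alone without agonist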
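Test system – hTAAR1-expressing CHO RD-HGA16 cells, Gα16-coupled · Reagent – β-PEA at EC80 concentration, post-compound challenge · Compound dosing – 3 µM, single point · Timing – 140 s kinetic read after compound, 140 s after agonist · Detection – Fluo-8 intracellular calcium dye fluorescence, real-time kinetic reads · Control set – DMSO and EC80 PEA controls · Repeats – n of 1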
CHO parental Ca = counter-screen: ATP calcium response change in parental CHO cells | actives 0.63% (n = 330,000) | parental CHO-K1, ATP-induced calcium, Fluo-8 fluorescence | AID 463079 | inhibition, % at 5.6 µM;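 active means inhibition above that plate's mean sample inhibition plus 3 SD, cut at about 26% in these data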;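 further: 0% = ATP-challenged DMSO wells and 100% = DMSO wells without ATP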
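test system = CHO parental line | reagent = ATP stimulus | measured by = intracellular calcium via Fluo-8 no-wash fluorescent dye | control set = ATP and no-ATP DMSO wells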
An asterisk follows results filed as active; · = not tested or not shown. An excerpt weighted towards active compounds, which were near 4.5% of everything screened.

SMILES | OX1R antag-1 | TAAR1 ag | GPR7 antagonist | OX1R antag-2 | TAAR1 antag | CHO parental Ca
Cc1csc(=O)n1CC(=O)OCC(=O)NNC(=O)c1ccc([N+](=O)[O-])cc1 | 76* | 1 | · | -1 | -17 | 0
CCOC(=O)Cn1c(=N)n(CCOc2ccc(Br)cc2)c2ccccc21 | 1 | 22 | 19* | -10 | -9 | -11
C=CS(=O)(=O)N[C@@H](CSSC[C@H](NS(=O)(=O)C=C)C(=O)OC)C(=O)OC | · | 1 | · | · | -11 | ·
CCNC(=O)OC[C@H]1O[C@H](C#Cc2ccc(C(C)(C)C)cc2)C=C[C@H]1OC(C)=O | · | 0 | · | · | -10 | ·
O=C(O)/C=C\c1cn(-c2ccccc2)nc1-c1cc2ccccc2o1 | 76* | 1 | -5 | 15 | 1 | 10
COCCn1c(N)c(C(=O)NCC2CCCO2)c2nc3ccccc3nc21 (stereo not drawn) | 38 | 15 | 3 | -18 | 49* | -17
CN(CC(=O)Nc1ccc(F)c(F)c1F)C(=O)CCN1C(=O)C2CCCCC2C1=O (stereo not drawn) | 4 | 3 | · | -17 | -21 | -5
Nc1ccccc1S(N)(=O)=O | 21 | 1 | · | -1 | 4 | -13
COC(=O)N1Cc2ccnnc2CC1c1ccccc1-c1ccc(OC)cc1 (stereo not drawn) | · | 3 | · | · | -1 | ·
CC(=O)Nc1cccc(-c2csc(Nc3cc(C)ccn3)n2)c1 | 24 | 2 | 11 | -18 | 5 | -23
N#CC(C#N)=C1C=CC=CN1/C(=C\c1ccco1)C(=O)c1ccc(Br)cc1 | 61* | 5 | 8 | 24 | 37 | 49*
N/C(=N\OC(=O)Oc1ccccc1)c1cccc([N+](=O)[O-])c1 | 51 | 5 | -7 | -5 | 5 | 0
CC1CCN(C2=C(NS(=O)(=O)c3ccc(Br)cc3)C(=O)c3ccccc3C2=O)CC1 | 56* | 0 | -12 | -36 | 15 | -26
O=C(c1[nH]c(C(F)(F)F)nc1-c1ccccc1)N1CCCCC1 | · | 2 | · | · | -4 | ·
O=C(NCC(c1ccco1)N1CCc2ccccc2C1)c1ccccc1Br (stereo not drawn) | 9 | 35 | · | 1 | 7 | -14
CCOC(=O)c1nn(-c2ccc(F)cc2)c(=O)c(C#N)c1C | 54* | 3 | -12 | -11 | -8 | -10
CN(C)c1ccc(N=Nc2ccccc2C(=O)OCC(=O)NCC2CCCCC2)cc1 | 23 | 1 | -17 | -23 | 2 | 21
CC(Nc1ncnc2ccccc12)c1ccccc1 (stereo not drawn) | 6 | 5 | 7 | 21 | 34 | 38*
CCN(CC)C(=O)c1cccc(-c2csc(C(O)c3cccc(Cl)c3)n2)c1 (stereo not drawn) | · | 3 | · | · | 57* | ·
O=C1N=C(N2C=CC(=C3C=CNC=C3)C=C2)/C(=C/N=NC(=O)c2ccccc2)S1 | 80* | 3 | -5 | -12 | 1 | 1
CC(C)C[C@H]1CN=C(Nc2ccccc2)N1CC1CCCC1 | 23 | 7 | 13 | -11 | -8 | -16
CCN(CC(=O)Nc1ccc(NC(C)=O)cc1)C(=O)c1cc(-c2ccccc2Cl)nc2ccccc12 | · | 39* | · | · | 72* | ·
O=C1c2ccccc2C(=O)N1CCC#Cc1ccc2cc(CCO)oc(=O)c2c1 | 9 | 20 | · | 12 | 72* | 1
Cn1ncc2c1NC(c1ccc(F)cc1)SCC2=O (stereo not drawn) | · | 5 | · | · | -15 | ·
NC(=O)c1ccsc1NC(=O)COC(=O)CSc1ccc(Cl)cc1 | 8 | 13 | -3 | 45* | 42 | 42*
SMILES | OX1R antag-1 | TAAR1 ag | GPR7 antagonist | OX1R antag-2 | TAAR1 antag | CHO parental Ca
Cc1ccc(CCNC(=O)C2CCN(S(=O)(=O)c3ccc4c(c3)NC(=O)C(C)S4)CC2)cc1 (stereo not drawn) | 12 | 13 | 22 | -6 | 61* | 2
O=S(=O)(c1ccc(N2CCC(c3ccc(Cl)cc3)=N2)cc1)N(CCO)CCO | 7 | 7 | -8 | 46* | 11 | 62*
COc1cccc2c1C(=O)c1c(O)c3c(c(O)c1C2=O)C[C@@](O)(C(=O)CO)C[C@@H]3O[C@H]1C[C@H](N)[C@@H](O)[C@H](C)O1 | 41* | · | · | 29 | · | 19
CC(=O)c1ccccc1OCCCCN1CCCCC1 | 16 | 4 | -3 | -16 | 3 | -2
CCN1/C(=C/C=C/c2sc3ccccc3[n+]2CC)Sc2ccccc21 | 41* | · | · | 36 | · | 61*
COc1cc(NC(=O)COc2ccccc2[N+](=O)[O-])ccc1NC(=O)c1cccs1 | · | 3 | -9 | · | -14 | ·
O=C(NCc1ccccc1)[C@H]1CCCN1C(=O)[C@H]1CCCN1C(=O)c1ccc(F)c(F)c1 | · | 0 | · | · | -10 | ·
CC(=O)OCC(=O)C12OC(C)(C)OC1CC1C3CC=C4CC(O)CCC4(C)C3CCC12C (stereo not drawn) | · | 9 | · | · | -40 | ·
O=C1C(F)=CC(COC(c2ccccc2)(c2ccccc2)c2ccccc2)OC1n1cc(F)c(=O)[nH]c1=O (stereo not drawn) | · | 9 | · | · | 54* | ·
Oc1ccc(N2CCN(C(=S)NCCc3ccccc3)CC2)cc1 | 24 | 31 | 0 | -14 | 9 | -4
Cc1c(C(=O)OCC(=O)Nc2cccc(S(N)(=O)=O)c2)oc2c1ccc1ccccc12 | 48* | 5 | 0 | 27 | 37 | 2
COC(=O)[C@@H](Cc1ccccc1)NC(=O)[C@H]1O[C@@H](n2cnc3c(=O)[nH]c(N)nc32)[C@H](O)[C@@H]1O | · | 1 | · | · | 4 | ·
COc1ccc2[nH]c3c(NCCC4=CCCCC4)ncnc3c2c1 | · | 11 | 23* | · | 37 | ·
CCOC(=O)NC(NCC(O)c1ccccc1)(C(F)(F)F)C(F)(F)F (stereo not drawn) | 10 | 67* | -12 | -7 | 56* | 2
O=C(NCCN1CCOCC1)c1cc(Cl)ccc1[N+](=O)[O-] | 51 | -1 | -10 | 8 | -4 | -3
O=C(NCc1ccco1)C(c1ccco1)N(Cc1cccs1)C(=O)Cn1nnc2ccccc21 (stereo not drawn) | 25 | 6 | -6 | -23 | 9 | -18
O=C(CN1CCN(c2ccc(O)cc2)CC1)Nc1ccccc1C(=O)NCCc1ccccc1 | 11 | 12 | · | -1 | 63* | -4
CC(C)COC(=O)NCCOC(=O)Nc1cccc(Cl)c1 | 37 | 6 | 2 | 1 | 23 | 57*
Cc1ccc(C2OCC(C)([N+](=O)[O-])CO2)cc1 (stereo not drawn) | · | 0 | · | · | -1 | ·
C=CCN1N=C(c2ccc(NC(=O)c3ccccc3)cc2)CSC1=O | 9 | 13 | 3 | -9 | 10 | 47*
CNCC[C@H](Oc1cccc2ccccc12)c1cccs1 | 14 | 15 | 38* | -10 | 11 | -13
Cc1cc(Oc2cccnc2)ccc1NC(=O)Cc1c(C)[nH]c2ccccc12 | · | -2 | · | · | 13 | ·
COc1ccc(NC(=O)c2sc3nc(C)nc(N4CCN(c5ccccn5)CC4)c3c2C)cc1Cl | 15 | 2 | 4 | -20 | 29 | -10

Screening results as filed in PubChem.
